Source: ChEMBL document CHEMBL1275590, “Novel arylimidamides for treatment of visceral leishmaniasis” (Antimicrob Agents Chemother, 2010)
The source made the active and inactive calls.

Assays:
[1] = system: Mus musculus; test: Toxicity in BALB/c mouse assessed as occurrence of tremor at 30 mg/kg, iv; format: organism-based; design: dose 30 mg/kg, route intravenous; settings: in vivo
Method in brief: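 Single-dose escalation: female BALB/c mice (n = 1 per dose level) given one i.v. dose in sterile water (10 ml/kg), 5–50 mg/kg, observed for 2 days.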

[2] = system: Mus musculus; test: Renal toxicity in BALB/c mouse assessed as blood urea nitrogen level in serum at 100 mg/kg/day, po administered for five days (Rvb= 29 mg/dl); format: organism-based; design: route oral; settings: in vivo
Method in brief: (§1)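 Female BALB/c mice (n = 5 per dose), dosed once daily for 5 consecutive days p.o. (20 ml/kg) or i.v. (10 ml/kg) with compound in sterile water, prepared fresh daily under yellow light. Vehicle controls n = 5 per route. Clinical observations, body weights, serum chemistry and hematology on day 6 before necropsy; histopathology of formalin-fixed tissues. Chemistry analysed by one-way ANOVA with Dunnett's posttest.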

[3] = system: Mus musculus; test: Hepatotoxicity in BALB/c mouse assessed as AST level in serum at 150 mg/kg/day, po administered for five days (Rvb= 70 U/L); format: toxicity, organism-based; design: route oral; settings: in vivo
[4] = system: Mus musculus; test: Toxicity in BALB/c mouse at 25 mg/kg/day, po administered for five days; format: organism-based; design: route oral; settings: in vivo
[5] = system: Mus musculus; test: Hepatotoxicity in BALB/c mouse assessed as alkaline phosphatase level in serum at 100 mg/kg/day, po administered for five days (Rvb= 129 U/L); format: toxicity, organism-based; design: route oral; settings: in vivo
[6] = Oral bioavailability in Swiss Webster mouse at 16.5 mg/kg by HPLC-MS/MS analysis; format: ADME, organism-based; settings: in vivo
Method in brief: (§2)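 Male Swiss Webster mice (n = 3 per time point), single dose by oral gavage (sterile water solution) or tail-vein bolus i.v. (water diluted 1:1 with 2× saline, over ~10–20 s); dose volume 5 ml/kg. Terminal blood sampled from 5 min to 72 h postdose; plasma quantified by HPLC-MS/MS (positive-ion SRM). Noncompartmental analysis gave Cmax, Tmax, AUC0-∞, CL, Vss; bioavailability from p.o. versus i.v. exposure.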

[7] = Tmax in Swiss Webster mouse at 4.9 mg/kg, iv by HPLC-MS/MS analysis; format: ADME, organism-based; design: dose 4.9 mg/kg, route intravenous; settings: in vivo; method in brief: as §2
[8] = system: Mus musculus; test: Toxicity in BALB/c mouse assessed as splenic lymphoid depletion at 150 mg/kg/day, po; format: organism-based; design: route oral; settings: in vivo
Method in brief: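 Five-day repeat-dose study in female BALB/c mice (n = 5 per dose level): oral dosing once daily for five consecutive days in sterile water prepared fresh daily under yellow light, 20 ml/kg. Vehicle controls received sterile water only. Clinical observations and body weights were recorded, with blood for hematology and serum chemistry taken on day 6 before necropsy. A veterinary pathologist examined formalin-fixed tissues.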

[9] = Oral bioavailability in Swiss Webster mouse at 131 mg/kg by HPLC-MS/MS analysis; format: ADME, organism-based; settings: in vivo; method in brief: as §2
[10] = system: Mus musculus; test: Toxicity in BALB/c mouse assessed as hypoactivity at 100 mg/kg/day, ip after second dose; format: organism-based; design: route intraperitoneal; settings: in vivo
[11] = system: Mus musculus; test: Toxicity in BALB/c mouse assessed as occurrence of tremor at 10 mg/kg/day, iv administered for five days measured on day 2; format: organism-based; design: route intravenous; settings: in vivo; method in brief: as §1
[12] = system: Leishmania donovani; test: Antileishmanial activity against Leishmania donovani WR378 infected in golden Syrian hamster assessed as reduction in bone marrow parasitemia at 30 mg/kg/day, po administered for five days; format: functional; settings: 120 h
Method in brief: (§3)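 11-day golden hamster VL model adapted from an 8-day method, using L. donovani WR378 metacyclic promastigotes. Dosing was oral, once daily for 5 days. Animals were euthanized on day 11 post-infection. Liver, spleen and femoral bone marrow (flushed with Schneider's medium) were harvested.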

[13] = Drug level in Swiss Webster mouse liver at 5 mg/kg, iv after 2 hrs by HPLC/UV analysis; settings: read-out: Drug uptake
[14] = Oral bioavailability in Swiss Webster mouse at 70 mg/kg by HPLC-MS/MS analysis; format: ADME, organism-based; settings: in vivo; method in brief: as §2
[15] = Induction of mutagenicity in Salmonella serovar Typhimurium TA 100 assessed as number of revertant colonies at 5 ug by Ames assay in presence of Aroclor 1254-induced rat liver S9 metabolic activation system; format: toxicity, subcellular, Salmonella enterica subsp. enterica serovar Typhimurium
Method in brief: (§4)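 Ames plate incorporation with S. Typhimurium TA98 and TA100, with or without Aroclor 1254-induced rat liver S9 (10% vol/vol). Compound was dissolved in sterile water and serially diluted to 1–500 μg/plate. Positive controls were 2-nitrofluorene and sodium azide without S9, and 2-aminoanthracene with S9; sterile water and DMSO served as vehicles. Revertant colonies and background lawn were scored. A mutagen was defined as a mean revertant count at least 2-fold over solvent control. Single experiment.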

[16] = Induction of mutagenicity in Salmonella serovar Typhimurium TA 100 assessed as number of revertant colonies at 100 ug by Ames assay in presence of Aroclor 1254-induced rat liver S9 metabolic activation system; format: toxicity, subcellular, Salmonella enterica subsp. enterica serovar Typhimurium; method in brief: as §4
[17] = system: Leishmania donovani; test: Antileishmanial activity against Leishmania donovani WR378 infected in golden Syrian hamster assessed as reduction in spleen parasitemia at 50 mg/kg/day, po administered for five days; format: functional; settings: 120 h; method in brief: as §3
[18] = system: Leishmania donovani; test: Antileishmanial activity against Leishmania donovani WR378 infected in golden Syrian hamster assessed as reduction in bone marrow parasitemia at 100 mg/kg/day, po administered for five days; format: functional; settings: 120 h; method in brief: as §3
[19] = Induction of mutagenicity in Salmonella serovar Typhimurium TA 98 assessed as number of revertant colonies at 50 ug by Ames assay; format: toxicity, Salmonella enterica subsp. enterica serovar Typhimurium
Method in brief: (§5)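 Plate incorporation test, S. Typhimurium TA98 (and TA100), with or without Aroclor 1254-induced rat liver S9 (10% vol/vol). Compound dissolved in sterile water, serially diluted to 1–1,000 or 1–500 μg/plate. Positive controls: 2-nitrofluorene and sodium azide without S9, 2-aminoanthracene with S9; water and DMSO vehicle controls. Revertant colonies and background lawn scored; mutagen if mean revertants ≥2-fold solvent control. Single experiment.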

[20] = system: Leishmania donovani; test: Antileishmanial activity against Leishmania donovani WR378 infected in golden Syrian hamster assessed as reduction in liver parasitemia at 10 mg/kg/day, po administered for five days; format: functional; settings: 120 h; method in brief: as §3
[21] = Induction of mutagenicity in Salmonella serovar Typhimurium TA 100 assessed as number of revertant colonies at 10 ug by Ames assay in presence of Aroclor 1254-induced rat liver S9 metabolic activation system; format: toxicity, subcellular, Salmonella enterica subsp. enterica serovar Typhimurium; method in brief: as §4
[22] = Induction of mutagenicity in Salmonella serovar Typhimurium TA 98 assessed as number of revertant colonies at 5 ug by Ames assay in presence of Aroclor 1254-induced rat liver S9 metabolic activation system; format: toxicity, subcellular, Salmonella enterica subsp. enterica serovar Typhimurium; method in brief: as §5
[23] = system: Leishmania donovani; test: Antileishmanial activity against Leishmania donovani promastigotes in BALB/c mouse assessed as inhibition of liver parasitemia at 30 mg/kg/day, ip administered for five days; format: functional, organism-based
Method in brief: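 Murine VL model in L. donovani-infected mice. Compounds were dissolved in water and given i.p. or p.o. once daily for 5 days (4 days for one i.p. regimen). Liver parasitemia was compared with untreated controls by unpaired Student's t test, P ≤ 0.05.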

[24] = Cmax in Swiss Webster mouse at 5 mg/kg, iv by HPLC-MS/MS analysis; format: ADME, organism-based; design: dose 5 mg/kg, route intravenous; settings: in vivo
Method in brief: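 Male Swiss Webster mice, n = 3 per time point. For i.v., the compound was dissolved in sterile water, diluted 1:1 with 2× saline, and given as a tail-vein bolus over ~10–20 s. For p.o., it was given by gavage in sterile water. Dose volume was 5 ml/kg. Terminal plasma was taken from 5 min to 72 h and measured by HPLC-MS/MS (calibration 2.5–10,000 nM). Parameters came from noncompartmental analysis.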

In the case of CCOc1cc(NC(=N)c2ccccn2)ccc1-c1ccc(-c2ccc(NC(=N)c3ccccn3)cc2OCC)o1, the Activity [1] is reported as “Toxic”, the Activity [2] is reported as 52 mg/dL and the Activity [3] is reported as 770 U/L. The Activity [4] was “Non-toxic”, the Activity [5] was 120 U/L and the bioavailability [6] was 3.3%. For the same compound, the Tmax [7] was 5 min, the Activity [8] was “Toxic” and the bioavailability [9] was 25%. The Activity [10] was “Toxic” and the Activity [11] was “Toxic”.

Compound CC(C)Oc1cc(NC(=N)c2ccccn2)ccc1-c1ccc(-c2ccc(NC(=N)c3ccccn3)cc2OC(C)C)o1 has an inhibition in vivo at 30 mg/kg/day [12] of 24%, a concentration at 2 h [13] of 18.7 µM and a bioavailability [14] of 10.4%. It also gave an Activity [15] of 154, an Activity [16] of 98 and an inhibition in vivo at 50 mg/kg/day [17] of 74%. It also gave an inhibition in vivo at 100 mg/kg/day [18] of 92%, an Activity [19] of 28 and an inhibition in vivo at 10 mg/kg/day [20] of 10%. For the same compound, the Activity [21] was 148, the Activity [22] was 48 and the Activity [23] was “Active”. It also gave a Cmax [24] of 10.4 µM.
